Experimental data from ChEMBL document CHEMBL5705890, “Antitumor activity of an allosteric inhibitor of centromere-associated protein-E” (Proc Natl Acad Sci U S A, 2010).

How the values were obtained:
[1] = tested on: A-375; assay: Anticancer activity against human A-375 cells assessed as cell doubling measured for 72 hrs by DAPI staining based analysis; assay type: functional
[2] = Anticancer activity against human NL-SCLC3 cells assessed as cell doubling measured for 72 hrs by DAPI staining based analysis; assay type: functional
[3] = tested on: RPMI-8226; assay: Anticancer activity against human RPMI-8226 cells assessed as cell growth inhibition measured after 72 hrs by DAPI staining based analysis; assay type: functional
[4] = tested on: SW1783; assay: Anticancer activity against human SW1783 cells assessed as cell doubling measured for 72 hrs by DAPI staining based analysis; assay type: functional
[5] = tested on: PC-3; assay: Anticancer activity against human PC-3 cells assessed as cell doubling measured for 72 hrs by DAPI staining based analysis; assay type: functional
[6] = Antitumor activity against human MV-522 cells in xenograft model assessed as tumor growth delay at 62.5 mg/kg relative to control; assay type: functional
[7] = tested on: HT-29; assay: Antitumor activity against human HT-29 cells in xenograft model assessed as difference between median time to endpoint time of treated versus control group at 125 mg/kg; assay type: functional
[8] = tested on: HepG2; assay: Anticancer activity against human HepG2 cells assessed as cell growth inhibition measured after 72 hrs by DAPI staining based analysis; assay type: functional
[9] = target: Centromere-associated protein E (Homo sapiens, UniProt Q02224, K184T); assay: Binding affinity to human CENP-E K184T mutant assessed as inhibition constant
[10] = tested on: SK-NEP-1; assay: Anticancer activity against human SK-NEP-1 cells assessed as cell growth inhibition measured after 72 hrs by DAPI staining based analysis; assay type: functional
[11] = tested on: MDA-MB-175-VII; assay: Anticancer activity against human MDA-MB-175-VII cells assessed as cell growth inhibition measured after 72 hrs by DAPI staining based analysis; assay type: functional
[12] = tested on: HT-29; assay: Anticancer activity against human HT-29 cells assessed as cell growth inhibition measured after 72 hrs by DAPI staining based analysis; assay type: functional
[13] = tested on: HOS; assay: Anticancer activity against human HOS cells assessed as cell doubling measured for 72 hrs by DAPI staining based analysis; assay type: functional
[14] = tested on: DU-145; assay: Anticancer activity against human DU-145 cells assessed as cell growth inhibition measured after 72 hrs by DAPI staining based analysis; assay type: functional
Summary of the method: (§1)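 Cells seeded, DAPI-stained DNA content of fixed cells read by imaging 24 h after seeding (T0), and again after a further 72 h exposure to a range of drug concentrations (T72). T72 values were normalized to T0. Curve fits gave the concentration producing 50% growth inhibition relative to T0 and Ymax (GI50).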

[15] = tested on: MCF7; assay: Antitumor activity against human MCF7 cells in xenograft model assessed as difference between median time to endpoint time of treated versus control group at 125 mg/kg; assay type: functional
[16] = Anticancer activity against human MT-3 cells assessed as cell doubling measured for 72 hrs by DAPI staining based analysis; assay type: functional
[17] = tested on: HCC1954; assay: Anticancer activity against human HCC1954 cells assessed as cell doubling measured for 72 hrs by DAPI staining based analysis; assay type: functional
[18] = target: Centromere-associated protein E (Homo sapiens, UniProt Q02224); assay: Inhibition of microtubule-stimulated ATPase activity of C-terminal 6-his-tagged CENP-E (2 to 340 residues)(unknown origin) expressed in Escherichia coli BL21(DE3) in presence of ATP
Summary of the method: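 Steady-state ATPase of CENP-E motor domain, residues 2–340 with C-terminal 6-His tag, expressed in E. coli BL21(DE3). Run at 1 nM enzyme, 500 μM ATP and 5 μM paclitaxel-stabilized microtubules in PEM25 (25 mM PIPES-K pH 6.8, 2 mM MgCl2, 1 mM EGTA) plus 10 μM paclitaxel. IC50 taken from concentration-response curves.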

[19] = Anticancer activity against human NCI-H322T cells assessed as cell growth inhibition measured after 72 hrs by DAPI staining based analysis; assay type: functional
[20] = tested on: NCI-N87; assay: Anticancer activity against human NCI-N87 cells assessed as cell growth inhibition measured after 72 hrs by DAPI staining based analysis; assay type: functional
[21] = tested on: A549; assay: Antitumor activity against human A549 cells in xenograft model assessed as difference between median time to endpoint time of treated versus control group at 62.5 mg/kg; assay type: functional
[22] = tested on: NCI-H146; assay: Anticancer activity against human NCI-H146 cells assessed as cell doubling measured for 72 hrs by DAPI staining based analysis; assay type: functional
[23] = tested on: SNU-5; assay: Anticancer activity against human SNU-5 cells assessed as cell growth inhibition measured after 72 hrs by DAPI staining based analysis; assay type: functional
[24] = tested on: WiDr; assay: Anticancer activity against human WiDr cells assessed as cell doubling measured for 72 hrs by DAPI staining based analysis; assay type: functional
[25] = tested on: SF-295; assay: Anticancer activity against human SF-295 cells assessed as cell doubling measured for 72 hrs by DAPI staining based analysis; assay type: functional
[26] = tested on: NCI-H82; assay: Anticancer activity against human NCI-H82 cells assessed as cell growth inhibition measured after 72 hrs by DAPI staining based analysis; assay type: functional
[27] = tested on: BFTC-905; assay: Anticancer activity against human BFTC-905 cells assessed as cell growth inhibition measured after 72 hrs by DAPI staining based analysis; assay type: functional
Summary of the method: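 Cells were seeded and, after 24 h, DNA content was read as T0. Cells were then exposed to varying drug concentrations for a further 72 h (T72). Fixed cells were DAPI-stained and DNA content measured by automated imaging. T72 values were normalized to T0. GI50 is the concentration giving 50% growth inhibition between T0 and Ymax, obtained by curve fitting.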

[28] = tested on: NCI-H520; assay: Anticancer activity against human NCI-H520 cells assessed as cell doubling measured for 72 hrs by DAPI staining based analysis; assay type: functional
[29] = tested on: NCI-H526; assay: Anticancer activity against human NCI-H526 cells assessed as cell growth inhibition measured after 72 hrs by DAPI staining based analysis; assay type: functional
[30] = tested on: IGROV-1; assay: Anticancer activity against human IGROV-1 cells assessed as cell doubling measured for 72 hrs by DAPI staining based analysis; assay type: functional
[31] = tested on: MDA-MB-468; assay: Anticancer activity against human MDA-MB-468 cells assessed as cell growth inhibition measured after 72 hrs by DAPI staining based analysis; assay type: functional
[32] = tested on: MDA-MB-175-VII; assay: Anticancer activity against human MDA-MB-175-VII cells assessed as cell doubling measured for 72 hrs by DAPI staining based analysis; assay type: functional
[33] = tested on: D283 Med; assay: Anticancer activity against human D283 Med cells assessed as cell growth inhibition measured after 72 hrs by DAPI staining based analysis; assay type: functional; summary of the method: as §1
[34] = tested on: SK-N-AS; assay: Anticancer activity against human SK-N-AS cells assessed as cell doubling measured for 72 hrs by DAPI staining based analysis; assay type: functional
[35] = tested on: HEC-1B cell line; assay: Anticancer activity against human HEC-1B cells assessed as cell growth inhibition measured after 72 hrs by DAPI staining based analysis; assay type: functional
[36] = tested on: SW872; assay: Anticancer activity against human SW872 cells assessed as cell doubling measured for 72 hrs by DAPI staining based analysis; assay type: functional
[37] = tested on: NCI-H209; assay: Anticancer activity against human NCI-H209 cells assessed as cell growth inhibition measured after 72 hrs by DAPI staining based analysis; assay type: functional
[38] = Anticancer activity against human RDES cells assessed as cell doubling measured for 72 hrs by DAPI staining based analysis; assay type: functional, RD-ES

Sequence of Centromere-associated protein E (Homo sapiens, UniProt Q02224, K184T) (Q02224 whole entry K184T): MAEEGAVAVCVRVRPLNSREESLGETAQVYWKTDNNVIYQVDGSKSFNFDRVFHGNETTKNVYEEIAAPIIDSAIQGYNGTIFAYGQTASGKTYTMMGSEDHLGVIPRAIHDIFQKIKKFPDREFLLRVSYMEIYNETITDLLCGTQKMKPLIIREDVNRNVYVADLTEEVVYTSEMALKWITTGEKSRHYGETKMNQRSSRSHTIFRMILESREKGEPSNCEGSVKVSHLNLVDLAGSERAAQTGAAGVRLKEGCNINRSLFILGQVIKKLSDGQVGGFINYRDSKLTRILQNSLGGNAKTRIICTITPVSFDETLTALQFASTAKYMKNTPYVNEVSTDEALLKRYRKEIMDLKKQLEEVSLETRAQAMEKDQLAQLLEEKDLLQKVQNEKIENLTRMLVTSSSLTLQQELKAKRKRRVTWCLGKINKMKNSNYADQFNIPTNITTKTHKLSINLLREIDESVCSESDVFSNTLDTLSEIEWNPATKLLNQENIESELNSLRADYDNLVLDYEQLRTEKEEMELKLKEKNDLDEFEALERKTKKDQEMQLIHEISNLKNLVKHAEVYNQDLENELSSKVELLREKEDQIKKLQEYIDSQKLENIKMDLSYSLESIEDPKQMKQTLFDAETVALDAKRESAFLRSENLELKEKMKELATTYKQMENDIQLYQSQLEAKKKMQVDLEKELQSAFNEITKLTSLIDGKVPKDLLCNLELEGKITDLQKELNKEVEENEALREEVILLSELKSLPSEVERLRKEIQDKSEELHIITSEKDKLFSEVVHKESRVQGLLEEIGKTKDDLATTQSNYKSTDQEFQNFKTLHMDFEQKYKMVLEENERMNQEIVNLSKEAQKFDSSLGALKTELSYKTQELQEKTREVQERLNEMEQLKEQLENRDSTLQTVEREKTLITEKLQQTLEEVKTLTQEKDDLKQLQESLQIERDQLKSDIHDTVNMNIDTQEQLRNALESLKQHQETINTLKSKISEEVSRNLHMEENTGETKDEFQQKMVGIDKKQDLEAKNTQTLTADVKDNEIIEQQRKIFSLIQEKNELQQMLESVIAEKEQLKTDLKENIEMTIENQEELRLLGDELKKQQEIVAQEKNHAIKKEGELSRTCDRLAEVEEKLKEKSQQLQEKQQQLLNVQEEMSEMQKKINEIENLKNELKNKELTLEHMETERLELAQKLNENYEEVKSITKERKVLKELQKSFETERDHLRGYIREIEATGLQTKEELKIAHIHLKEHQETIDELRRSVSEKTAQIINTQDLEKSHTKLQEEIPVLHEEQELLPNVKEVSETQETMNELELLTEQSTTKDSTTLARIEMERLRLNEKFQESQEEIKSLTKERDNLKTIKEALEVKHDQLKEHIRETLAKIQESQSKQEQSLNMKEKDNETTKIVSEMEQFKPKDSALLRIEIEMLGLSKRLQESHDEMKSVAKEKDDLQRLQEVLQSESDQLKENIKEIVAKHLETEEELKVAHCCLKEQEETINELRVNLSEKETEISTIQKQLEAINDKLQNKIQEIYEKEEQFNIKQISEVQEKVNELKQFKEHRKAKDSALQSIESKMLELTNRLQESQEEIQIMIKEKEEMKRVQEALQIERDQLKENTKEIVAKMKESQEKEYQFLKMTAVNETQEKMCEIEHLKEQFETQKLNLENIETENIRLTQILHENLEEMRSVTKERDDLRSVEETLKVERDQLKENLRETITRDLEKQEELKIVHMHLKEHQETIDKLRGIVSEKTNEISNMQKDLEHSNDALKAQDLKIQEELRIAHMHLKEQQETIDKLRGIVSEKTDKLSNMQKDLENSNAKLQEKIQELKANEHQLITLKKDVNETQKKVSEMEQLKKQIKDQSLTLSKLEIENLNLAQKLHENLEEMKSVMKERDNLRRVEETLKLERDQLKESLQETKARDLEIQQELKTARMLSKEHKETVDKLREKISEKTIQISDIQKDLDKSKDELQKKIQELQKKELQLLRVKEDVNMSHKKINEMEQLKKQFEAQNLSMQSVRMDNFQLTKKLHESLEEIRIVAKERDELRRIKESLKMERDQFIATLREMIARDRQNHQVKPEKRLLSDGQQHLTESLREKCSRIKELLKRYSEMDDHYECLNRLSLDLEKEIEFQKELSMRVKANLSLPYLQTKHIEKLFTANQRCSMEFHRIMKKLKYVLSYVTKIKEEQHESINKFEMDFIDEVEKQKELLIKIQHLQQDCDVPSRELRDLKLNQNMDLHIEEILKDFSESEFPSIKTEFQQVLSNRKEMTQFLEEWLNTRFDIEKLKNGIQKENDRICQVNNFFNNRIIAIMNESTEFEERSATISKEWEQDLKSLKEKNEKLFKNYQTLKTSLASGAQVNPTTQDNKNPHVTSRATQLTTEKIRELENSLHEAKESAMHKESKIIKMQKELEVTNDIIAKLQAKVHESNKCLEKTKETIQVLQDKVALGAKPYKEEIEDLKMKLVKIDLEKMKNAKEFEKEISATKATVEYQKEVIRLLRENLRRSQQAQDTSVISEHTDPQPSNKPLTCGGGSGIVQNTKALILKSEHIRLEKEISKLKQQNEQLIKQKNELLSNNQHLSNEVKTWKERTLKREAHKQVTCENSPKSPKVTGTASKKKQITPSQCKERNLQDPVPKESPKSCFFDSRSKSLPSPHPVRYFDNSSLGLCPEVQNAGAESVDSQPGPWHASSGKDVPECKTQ
Sequence of Centromere-associated protein E (Homo sapiens, UniProt Q02224) (Q02224 whole entry, the tested form may be a part): as the sequence (Q02224 whole entry K184T) above, with T184K counted along it

For `CC(C)Oc1ccc(C(=O)N[C@H](CNC(=O)CN(C)C)Cc2ccc(-c3cn4cccc([C@H](C)O)c4n3)cc2)cc1Cl` [GSK-923295A], the Activity [1] was 3.04, the Activity [2] was 2.68 and the GI50 [3] was 27 nM. For the same molecule, the Activity [4] was 1.47, the Activity [5] was 3.07 and the Activity [6] was 50%. The Time [7] was 18 days, the GI50 [8] was 31 nM and the Ki [9] was 12 nM. For the same molecule, the GI50 [10] was 55 nM, the GI50 [11] was 23 nM and the GI50 [12] was 14 nM. The Activity [13] was 3.65, the GI50 [14] was 23 nM and the Time [15] was 15.8 days. The Activity [16] was 2.93, the Activity [17] was 2.04 and the IC50 [18] was 2.3 nM. The GI50 [19] was 25 nM, the GI50 [20] was 29 nM and the Time [21] was 3.7 days. The Activity [22] was 1.2, the GI50 [23] was 88 nM and the Activity [24] was 3.05. The Activity [25] was 2.3, the GI50 [26] was 18 nM and the GI50 [27] was 30 nM. It also gave an Activity [28] of 2.15, a GI50 [29] of 88 nM and an Activity [30] of 2.69. It also gave a GI50 [31] of 25 nM, an Activity [32] of 1.15 and a GI50 [33] of 28 nM. The Activity [34] was 2.37, the GI50 [35] was 28 nM and the Activity [36] was 2.43. For the same molecule, the GI50 [37] was 20 nM and the Activity [38] was 1.32.
